The list is not random: actives were taken first. Their share in the collection is about 2%.
DNA FID counter-1 = counter-screen for HCV NS3 helicase inhibitors: DNA intercalator displacement; DNA fluorescent intercalator displacement, fluorescence; inhibition, % at 7.9 µM; 290,000 compounds, 0.17% hits;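 further: higher means more ethidium bromide displaced from hairpin DNA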
EBNA-1 inh = blocks EBNA-1 binding to DNA | EBNA-1 DNA binding, fluorescence polarization | inhibition, % at 14.8 µM | 300,000 compounds, 0.34% hits; in the data active means inhibition above about 28%
ZTA DNA inh = blocks Epstein-Barr virus ZTA, an EBNA-1 counter-screen. P03206. ZTA-DNA binding, fluorescence polarization. inhibition, % at 11 µM. 320,000 compounds, 0.15% hits; in the data active means inhibition above about 33%
Target sequence (P03206 whole entry, looked up): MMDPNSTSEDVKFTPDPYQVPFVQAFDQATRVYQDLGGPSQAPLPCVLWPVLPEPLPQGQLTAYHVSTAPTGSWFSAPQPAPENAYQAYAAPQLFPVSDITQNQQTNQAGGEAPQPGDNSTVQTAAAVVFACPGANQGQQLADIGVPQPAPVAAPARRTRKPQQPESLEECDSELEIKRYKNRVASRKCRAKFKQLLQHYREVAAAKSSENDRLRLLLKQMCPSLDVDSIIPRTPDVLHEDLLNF
NS3 helicase inh = blocks Hepatitis C virus NS3 helicase unwinding. NS3 helicase DNA unwinding, Cy5 molecular beacon fluorescence. inhibition, % at 10.9 µM. 290,000 compounds, 0.56% hits. AID 1800;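 active means inhibition above the mean of all tested compounds plus 3 SD, set per campaign, cut at about 35% in these data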
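System: HCV NS3 helicase fragment; control set: DMSO and thioflavine S; technique: Cy5 fluorescence at 0 and 60 min, beacon hairpin quenching; reagent: beacon DNA duplex substrate plus ATP; replicates: singlicate; schedule: 1 h reaction at 25 °C, ATP-initiated; medium: MOPS buffer pH 6.5 with MgCl2, DTT, Tween20, BSA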
GPR7 antagonist = antagonists of human GPR7 (neuropeptides B/W receptor 1) | 290,000 compounds, 1.1% hits | inhibition, % at 4.4 µM | AID 1861 | GPR7-expressing cells, fluorescence antagonist assay | P48145; in the data active means inhibition above about 16%, passing the limit was not always enough;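 further: cells stimulated with the agonist NPW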
Target sequence (P48145 whole entry, looked up): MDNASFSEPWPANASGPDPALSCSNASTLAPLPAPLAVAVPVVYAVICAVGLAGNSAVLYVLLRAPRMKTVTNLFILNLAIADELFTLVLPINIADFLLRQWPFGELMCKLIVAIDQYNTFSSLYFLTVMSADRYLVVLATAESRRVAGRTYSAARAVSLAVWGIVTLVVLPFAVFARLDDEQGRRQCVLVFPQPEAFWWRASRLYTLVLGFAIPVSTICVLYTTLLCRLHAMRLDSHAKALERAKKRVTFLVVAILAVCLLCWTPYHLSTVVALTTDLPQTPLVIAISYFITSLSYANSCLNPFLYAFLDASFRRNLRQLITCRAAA
NS3 helicase cf = HCV NS3 helicase inhibition, confirmation assay. shares compounds with NS3 helicase inh. NS3 helicase DNA unwinding, Cy5 molecular beacon fluorescence. inhibition, % at 10.9 µM. 1,600 compounds, 31% hits. AID 1943;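 active means inhibition above the mean of all tested compounds plus 3 SD, cutoff set per campaign, cut at about 36% in these data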
DNA FID counter-2 = counter-screen for HCV NS3 helicase inhibitors: DNA intercalator displacement. inhibition, % at 7.9 µM. shares compounds with NS3 helicase inh. AID 1945. DNA fluorescent intercalator displacement, fluorescence. 1,600 compounds, 4% hits;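 further: higher means more displacement of ethidium bromide from the DNA hairpin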
FID counter DR = displaces fluorescent intercalator from DNA, HCV helicase counter-screen. shares compounds with NS3 helicase inh. fluorescent intercalator displacement from DNA, fluorescence. IC50, µM. 120 tested, under 10 active. AID 2172; call rule not given here
Of the large screens only hits and unclear results are named; the others gave an inactive call (follow-up assays come after a bar, where shown). Unless noted, no stated cut-off is given here; in the data, active means inhibition above about 37%; inactive means the rest.

O=C1C(=Cc2ccco2)C(=O)c2ccccc21	NS3 helicase inh 50 | NS3 helicase cf inactive | DNA FID counter-2 inactive
CCCCNC(=O)CSc1nnc(-c2ccc(S(=O)(=O)N3CCCC3)cc2)n1C	none
CCCCCCCCCCn1c2c(c(=N)c3c1CCC3)CCC2	GPR7 antagonist 77
O=C1c2cccc3cccc(c23)C(=O)N1Cc1cccnc1	none
COC(=O)C(NC(=O)c1ccc(F)cc1)(Nc1nc(C)cs1)C(F)(F)F (stereo unspecified)	GPR7 antagonist 17
Nc1cc(=O)nc(SCC(=O)N2CCN(c3ccccc3)CC2)n1-c1ccc(F)cc1	none
CN(CC(=O)Nc1ccc(F)cc1)C(=O)COc1ccccc1Cc1ccccc1	none (no result: DNA FID counter-1, NS3 helicase inh, GPR7 antagonist)
CC(C)(C)c1ccc(Cn2c(=N)n(CC(O)c3ccco3)c3ccccc32)cc1 (stereo unspecified)	GPR7 antagonist 24
Cc1ccc(C(=O)/C=C/c2cc(Br)cc(Br)c2O)o1	NS3 helicase inh 36.9 | NS3 helicase cf 48.4 | DNA FID counter-2 inactive | FID counter DR inactive
CCC1C/C(=C\c2cc(OC)c(OC)cc2OC)C(=O)/C(=C/c2cc(OC)c(OC)cc2OC)C1 (stereo unspecified)	none
Cc1onc(-c2ccccc2Cl)c1C(=O)Nc1cccc(S(=O)(=O)NC2=NCCC2)c1	none (no result: DNA FID counter-1, NS3 helicase inh, GPR7 antagonist)
N=C1/C(=C\c2ccc(-c3cccc(Cl)c3)o2)C(=O)N=C2SC=C(c3ccccc3)N12	NS3 helicase inh 46 | NS3 helicase cf 80 | DNA FID counter-2 inactive
Cc1ccc(C(=O)N/N=C/c2ccc(-c3ccc(Br)cc3[N+](=O)[O-])o2)o1	NS3 helicase inh 48 | NS3 helicase cf inactive | DNA FID counter-2 inactive
CSCCC(NC(=O)c1ccccc1)C(=O)Nc1ccc(C)cc1 (stereo unspecified)	none
Cc1sc(NC(=O)/C=C/C(=O)O)c(C(N)=O)c1-c1ccc(C(C)(C)C)cc1	NS3 helicase inh 36 | NS3 helicase cf 60 | DNA FID counter-2 inactive
Cn1c2ccccc2c(=O)c2ccc(-c3ccc4c(c3)OCO4)cc21	NS3 helicase inh 43 | NS3 helicase cf inactive | DNA FID counter-2 inactive
O=[N+]([O-])c1cc([N+](=O)[O-])c2oc(-c3ccccc3)c(Br)c2c1O	DNA FID counter-1 47, NS3 helicase inh 45 (no result: EBNA-1 inh, ZTA DNA inh) | NS3 helicase cf 74 | DNA FID counter-2 68
CC1C/C(=C\c2cccnc2)C(=O)/C(=C/c2cccnc2)C1 (stereo unspecified)	ZTA DNA inh 44
CC(Oc1ccc2c3c(c(=O)oc2c1)CCC3)C(=O)NCc1cccnc1 (stereo unspecified)	none
COc1ccc(C[C@H]2CN3C(=NC[C@@H]3C(C)C)N2CCNC(=O)CCC2CCCCC2)cc1	none
CCN1CCN(C(=O)c2cc(COc3ccc(C(C)=O)cc3OC)on2)CC1	none
O=C(CCCN1C(=O)/C(=C/c2ccco2)SC1=S)Nc1cccc(C(=O)O)c1	NS3 helicase inh 56 | NS3 helicase cf 88 | DNA FID counter-2 inactive
CN(C)CCCN(C(=O)c1ccc2c(c1)CCCC2)c1nc2ccc(Cl)cc2s1	none
COc1ccc(NC(=O)C(=O)NCC2CCCN2S(=O)(=O)c2cccs2)cc1 (stereo unspecified)	none (no result: DNA FID counter-1, NS3 helicase inh, GPR7 antagonist)
Cc1c(C#N)c(O)[nH]c(=O)c1N=Nc1ccc(S(N)(=O)=O)cc1	NS3 helicase inh 57 | NS3 helicase cf inactive | DNA FID counter-2 inactive
Cc1ccc(-c2ccc(C(=O)NCCCNC(=O)c3cnccn3)o2)cc1Cl	none
O=C(O)CCn1cc(C(=O)O)c(-c2ccccc2)n1	NS3 helicase inh 45 | NS3 helicase cf inactive | DNA FID counter-2 inactive
COc1ccccc1/C=C/C1=NC(=C\C=C/c2ccccc2)/C(=O)O1	NS3 helicase inh 46.2 | NS3 helicase cf 61.3 | DNA FID counter-2 inactive | FID counter DR inactive
CCOC(=O)N1CCN(C(=S)NC)CC1	none
COC1=C/C(=C/c2c(N)n3nc(-c4ccc(C)cc4)sc3nc2=O)C=CC1=O	NS3 helicase inh 44 (no result: EBNA-1 inh, ZTA DNA inh) | NS3 helicase cf inactive | DNA FID counter-2 inactive
N=c1c2c(-c3ccccc3)c(-c3ccccc3)n(Cc3ccco3)c2ncn1CCCn1ccnc1	none
CCN1CCN(c2ccc(S(=O)(=O)N3CCOCC3)cc2NC(=O)C(C)Oc2ccc(F)cc2)CC1 (stereo unspecified)	none (no result: DNA FID counter-1, EBNA-1 inh, NS3 helicase inh, GPR7 antagonist)
Cc1ccc(C)n1N1C(=O)/C(=C\c2ccc(Cl)cc2)SC1=S	NS3 helicase inh 43 | NS3 helicase cf inactive | DNA FID counter-2 inactive
CCOc1cc(/C=C2\COc3ccccc3C2=O)cc(Br)c1OCC(=O)N(C)C	none
CCOC(=O)C(CC)(CCC(=O)OC)c1csc(Nc2ccccc2O)n1 (stereo unspecified)	NS3 helicase inh 39.6 | NS3 helicase cf inactive | DNA FID counter-2 inactive
S=c1[nH]nc(-c2ccc(Cl)cc2)n1/N=C/C=C/c1ccco1	none
Cc1ccc(CNC(=O)c2ccc(N3CCC4(CC3)CC(c3ccccc3)=NO4)c(N)c2)cc1	none
COc1ccc(OC)c2sc(NC(=O)c3ccc(S(=O)(=O)N(C)C)cc3)nc12	NS3 helicase inh 40.8 | NS3 helicase cf inactive | DNA FID counter-2 inactive
Cc1sc(NC(=O)C2CCCCC2C(=O)O)c(C(N)=O)c1-c1ccc(C(C)C)cc1 (stereo unspecified)	NS3 helicase inh 39 | NS3 helicase cf 77 | DNA FID counter-2 inactive
Cc1ccc(CN2CCC(=O)N2)cc1	none
CCOc1ccc(-c2c(C(=O)N/N=C/c3ccc(Cl)cc3)nnn2-c2nonc2N)cc1	none
Cc1ccc(NC(=O)CCC(=O)N2CCN(S(=O)(=O)c3ccc(C)cc3)CC2)cc1	none (no result: DNA FID counter-1, EBNA-1 inh, NS3 helicase inh, GPR7 antagonist)
C=CCN=c1scc(-c2ccco2)n1/N=C/c1ccc(O)c(O)c1O	NS3 helicase inh 40.1 | NS3 helicase cf inactive | DNA FID counter-2 inactive
O=C(O)c1cccc(NC(=S)NC(=O)c2ccc3ccccc3c2)c1	NS3 helicase inh 41 | NS3 helicase cf 58 | DNA FID counter-2 inactive
Cc1noc(NS(=O)(=O)c2ccc(NC(=O)Cc3ccc([N+](=O)[O-])cc3)cc2)c1C	NS3 helicase inh 42 | NS3 helicase cf inactive | DNA FID counter-2 inactive
COc1cccc(NC(=S)Nc2cccc3ccccc23)c1	NS3 helicase inh 49 | NS3 helicase cf inactive | DNA FID counter-2 inactive
Cc1ccc(C)c(NC(=O)CN(C)C(=O)COc2cccc3c2OC(C)(C)C3)c1	none (no result: DNA FID counter-1, NS3 helicase inh, GPR7 antagonist)
COc1cccc2sc(N(CCN(C)C)C(=O)/C=C/c3cccs3)nc12	none
Cc1ccc(-n2c(C)cc(-c3csc(N)n3)c2C)cc1	NS3 helicase inh 83 | NS3 helicase cf inactive | DNA FID counter-2 inactive

Bioassay records deposited in PubChem by The Scripps Research Institute Molecular Screening Center.
